Shown is part of a subset that was picked to be rich in hits.
UPR XBP1 act: adaptive UPR (XBP1) activation. CHO-XBP1 luciferase reporter, IRE1-XBP1 UPR activation, luminescence; percent of tunicamycin response, DMSO as zero. activation, % at 20 µM. 330,000 tested, 0.33% active;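 active = versus positive control, 20 µM dose yields 30% or more activation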;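 also: 100% = tunicamycin at 10 µg/mL and 0% = DMSO only wells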
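assay system = CHO-XBP1 luciferase reporter cells | amount = 1000 cells/well | buffer or medium = F12 plus 10% FBS | compound dosing = single point, 20 µM final compound, 1% DMSO | incubation = 16-18 h cell attachment at 37 °C, then 6 h compound exposure | detection = Steady-Glo luminescence read | controls = tunicamycin 10 µg/mL and vehicle-only wells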
FXN GAA850 act: frataxin GAA850 promoter activation | HEK293 lucGAA850 FXN promoter luciferase reporter, 24 h; percent of 10 µM SAHA response | activation, % at 6 µM | 360,000 tested, 0.56% active | AID 540364;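 active = activation above the average of all compounds screened plus 3 SD, cutoff fixed separately per campaign, cut at about 7.5% in these data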;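 also: 0% = DMSO wells and 100% = 10 µM SAHA wells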
CHOP inhibitor: CHOP inhibition in unfolded protein response; CHO-K1 CHOP-promoter luciferase, tunicamycin-induced, 15-18 h; inhibition, % at 10 µM; 220,000 tested, 3.8% active; AID 2732;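 active = compounds that reduced the stress-induced luciferase reporter signal by more than about 70% of percent inhibition, limit read from the data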;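 also: 0% = tunicamycin plus vehicle and 100% = wells without tunicamycin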
CHOP UPR activ: apoptotic UPR (CHOP) activation. CHO-CHOP luciferase reporter, luminescence; percent of tunicamycin response over DMSO baseline. activation, % at 10 µM. 330,000 tested, 0.34% active;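 active = at 10 µM dose, activation of 40% or more, normalized to positive control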;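 also: 100% = tunicamycin at 10 µg/mL and 0% = DMSO alone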
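System: CHO-CHOP luciferase reporter cell line; amount: 500 cells/well; buffer or medium: F12 medium containing 10% fetal bovine serum; incubation: 6 h compound exposure at 37 °C after overnight seeding; measured by: luciferase luminescence after 10 min with Steady-Glo reagent; evaluation: % reporter activation, DMSO baseline versus tunicamycin full activation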
CHOP inh conf: confirmation of CHOP induction inhibitors. shares compounds with CHOP inhibitor. CHO-CHOP promoter luciferase reporter, tunicamycin-induced, luminescence. inhibition, % at 10 µM. 2,100 tested, 45% active. AID 504437;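 active = mean of three repeat readings of reporter signal inhibition above a set limit, cut at about 70% in these data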;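 also: 0% = tunicamycin plus vehicle and 100% = wells lacking tunicamycin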
Numbers without * were called inactive; · = no result shown.

SMILES	UPR XBP1 act	FXN GAA850 act	CHOP inhibitor	CHOP UPR activ	CHOP inh conf
CCCOC(=O)CSc1nnc(-c2ccc(Cl)cc2Cl)o1	-7	0	98*	-1	30
Cc1ccc(Nc2nc(N)c([N+](=O)[O-])c(NCc3ccccc3)n2)cc1	17	2	104*	2	35
CC1(C)C2CC[C@]3(C)C(CC=C4[C@@H]5C[C@@](C)(CO)[C@@H]6C[C@@]5(CC[C@]43C)C(=O)O6)[C@@]2(C)CC[C@@H]1O (some centres not stated)	0	·	·	-1	·
O=C(N/N=C/C=C\c1ccccc1[N+](=O)[O-])c1cc(-c2ccc3ccccc3c2)n[nH]1	·	3	106*	·	-34
CCc1ccccc1N=Cc1c(C)c(C#N)c2[nH]c3ccccc3n2c1=O	·	-1	·	·	·
O=C(Cn1ncc2c3ccccc3n(Cc3ccccc3)c2c1=O)NCc1ccco1	-2	0	96*	1	16
Cc1cc(C)c2c(c1)/C(=C/C(=O)c1ccc(Br)s1)C(=O)N2	-9	1	110*	-9	54
CCOc1cc(-c2nc(-c3ccc(OC)cc3)no2)cc(OCC)c1OCC	0	-1	26	1	·
COc1ccc(NC(=O)c2nc[nH]c2C(=O)N(C)CCO)cc1	·	0	·	·	·
CC1(C(=O)Nc2cccc(C#N)c2)CCN1C(=O)C1(c2ccccc2)CC1 (configuration not stated)	·	-1	·	·	·
CCOc1ccc(-c2nc(N)ncc2Oc2ccccc2Br)c(O)c1	-1	3	106*	-4	47
COc1cccc(Nc2nc(C(N)Cc3ccc(C(F)(F)F)cc3)cs2)n1 (configuration not stated)	·	-1	·	·	·
COc1ccc(C(C)(NC(C)=O)c2nc(-c3ccccc3OC)cs2)cc1 (configuration not stated)	·	1	·	·	·
Fc1ccc(NC(=S)NC2CCN(Cc3ccccc3)CC2)cc1	0	-2	-11	0	·
CC(=O)c1cccc(-c2ccnc3c2CC(C(=O)Nc2ccccc2)O3)c1 (configuration not stated)	·	0	·	·	·
Cc1cc(N2C(=O)C=CC2=O)c([N+](=O)[O-])cc1C	-7	-1	108*	5	41
COc1cc(/C=C2\CC/C(=C\c3cc(OC)c(O)c(OC)c3)C2=O)cc(OC)c1O	-2	-4	101*	-4	101*
Cc1ccc(C)c(OCc2ccc(C(=O)N3N=C(C(F)F)CC3(O)C(F)F)o2)c1 (configuration not stated)	-6	1	108*	-1	120*
Cc1sc(NC(=O)c2cccc([N+](=O)[O-])c2)c(C(N)=O)c1-c1ccc(C(C)(C)C)cc1	-1	-4	107*	10	139*
Clc1ccc2c(N/N=C/c3ccc(Br)cc3)ccnc2c1	·	4	103*	·	96*
O=C(Nc1cccc(Cl)c1)NC1(C(=O)NCc2cccs2)CCCCC1	-3	0	104*	-3	24
O=c1[nH]c(=O)n2ncnc2[nH]1	·	2	·	·	·
COc1cc(CNC(=O)Nc2nnc([C@@H]3C[C@H](O)[C@@H](CO)O3)s2)cc(OC)c1OC	·	-1	·	·	·
COc1ccc(Cn2c(C)c(C)c(C#N)c2NC(=O)Nc2ccc(Cl)cc2)cc1	0	1	106*	-1	103*
O=C(COC(=O)c1n[nH]c(=O)c2ccccc12)c1ccc(Br)cc1	-2	0	104*	1	-70
SMILES	UPR XBP1 act	FXN GAA850 act	CHOP inhibitor	CHOP UPR activ	CHOP inh conf
Cc1cccc(CNC(=O)c2sc(=O)n(Cc3c(C)cccc3C)c2C)c1	·	-1	·	·	·
C/C(CCc1ccccc1)=N\NC(=O)c1ccccc1[N+](=O)[O-]	0	0	-15	1	·
O=C(CNC(=S)N(Cc1ccccc1)Cc1ccccc1F)NCc1ccccc1	1	0	47	1	·
COCOCCn1cc(CN2CCS(=O)(=O)N(Cc3ccc(-c4ccc(OC)cc4)cc3)C(C)C2=O)nn1 (configuration not stated)	·	0	·	·	·
CC(C)NC(=O)NC(=O)CSc1nnc(COc2ccccc2F)n1C(C)C1CC2CCC1C2 (configuration not stated)	10	0	106*	6	38
O=C(COc1ccc(Cl)cc1)Nc1ccc(C(=O)NCc2cccnc2)cc1	0	0	-4	1	·
CCc1nc2c(OCC(=O)C(C)(C)C)cccn2c1N(C)C(=O)C(C)C	·	1	·	·	·
CCOC(=O)C(NC(=O)Nc1cccc(C)n1)(OCC(F)(F)F)C(F)(F)F (configuration not stated)	2	0	106*	0	95*
COC(=O)N(C)C[C@@H]1OCc2cnnn2CCCC(=O)N([C@@H](C)CO)C[C@H]1C	·	0	·	·	·
CCc1cccc(C)c1NC(=O)CSc1nc(-c2ccccc2F)nc2nc[nH]c12	0	-1	108*	-2	56
CCCCn1c(=O)[nH]c(=O)c2c1nc(-c1ccc(OCCC)c(OCC)c1)n2C	8	-1	101*	3	91*
O=c1oc(Nc2cccc(F)c2)nc2ccccc12	0	3	48	1	·
CCc1ccc2c(c1)/C(=C/C(=O)c1cccs1)C(=O)N2	-9	-4	109*	-7	-22
COc1cc(NC(C)=O)ccc1NC(=O)c1cc2ccccc2o1	1	3	·	5	·
Cc1ccc(C(=O)COC(=O)COc2ccccc2[N+](=O)[O-])s1	-3	-1	·	0	·
CCOC(=O)CCCCC(=O)c1[nH]c(=O)[nH]c1CSc1nnc2c3cc(Br)ccc3n(C)c2n1	2	·	103*	-1	6
O=c1[nH]cnc2c1c(-c1ccccc1)cn2-c1ccccc1	2	3	·	1	·
Nc1nonc1-n1nnc(C(=O)N/N=C/c2ccco2)c1CSc1ccc(Cl)cc1	·	1	·	·	·
CCc1nc2c(OCc3ccc(Cl)cc3)cccn2c1N(C=O)Cc1ccccc1	·	1	·	·	·
Cc1ccc(C2CC2c2n[nH]c(=S)n2-c2ccc(Cl)cc2)cc1 (configuration not stated)	0	0	106*	-1	-2
O=C(COC(=O)/C=C/c1cccc(Br)c1)NCCC1=CCCCC1	-1	3	96*	5	-1
CS(=O)c1nc(-c2ccc(Br)cc2)cc(-c2ccccc2)c1C#N (configuration not stated)	1	-9	·	162*	-14
O=C(COc1ccccc1)NCC(=O)N/N=C/C=C/c1ccccc1	0	1	13	1	·
CCc1nn(CC(=O)NCCCN(CC)c2cccc(C)c2)c(=O)c2cc3occc3n12	-2	·	104*	1	31
CNC(=S)N/N=C/c1cc(Br)c(OCc2ccncc2)c(OC)c1	-1	-2	·	1	·
O=S(=O)(Nc1ccccc1)c1ccc(Oc2ncc(C(F)(F)F)cc2Cl)cc1	2	0	109*	0	115*

Source: PubChem (several laboratories)
